Tests used:
[1] = Induction of heme alkylation of Fe(II) heme assessed as loss of heme at 10 uM in presence of 50% ACN-H2O with excess sodium dithionite under argon at 20 degC by spectrophotometry
Method in brief: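 Fe(II) heme (10 μM final; hemin reduced by excess sodium dithionite) in 50% ACN-water under continuous argon, 20°C, stirred; reaction started with peroxide at 10 μM final. Soret absorbance (418 nm) read every 0.1 s, converted to heme concentration via linear calibration (ε = 1.26 × 10⁵ M⁻¹ cm⁻¹); heme loss measured at completion (t = 30 s). n = 3.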

Plasmodium falciparum = assay: Antimalarial activity against chloroquine-resistant Plasmodium falciparum K1; format: functional, organism-based
[2] = Induction of heme alkylation of Fe(II) heme assessed as adduct A472 absorbance change at completion of reaction at 10 uM in presence of 50% ACN-H2O with excess sodium dithionite under argon at 20 degC by spectrophotometry
Method in brief: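 Reduced heme made from hemin (10 μM final) in 50% ACN-water (from 0.5 mM stock in 0.1 M NaOH) with excess sodium dithionite, argon-purged sealed cell, stirred at 20°C; peroxide added to 10 μM final. Product formation followed as A472, normalized to initial 418 nm heme absorbance; taken at completion (t = 30 s). n = 3.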

Compound | inhibition [1] [%] | IC50 (Plasmodium falciparum) [nM] | deltaA [2]
C1CCC2(CC1)OOC1(O2)C2CC3CC(C2)CC1C3 (stereo not drawn) | 86 | 3.8 | 0.84
CC(C)(N)CNC(=O)C[C@H]1CC[C@]2(CC1)OO[C@]1(O2)C2CC3CC(C2)CC1C3 | 83 |  | 0.89
CO[C@H]1O[C@@H]2O[C@@]3(C)CC[C@H]4[C@H](C)CC[C@@H]([C@H]1C)[C@@]24OO3 | 24 |  | 
C[C@H]1[C@@H](O)O[C@@H]2O[C@@]3(C)CC[C@H]4[C@H](C)CC[C@@H]1[C@@]24OO3 [ARTENIMOL] | 28 | 0.77 | 0.22
O=C(O)C[C@H]1CC[C@]2(CC1)OO[C@]1(O2)C2CC3CC(C2)CC1C3 | 83 | 110 | 0.87
C[C@@H]1CC[C@H]2[C@@H](C)C(=O)O[C@@H]3O[C@@]4(C)CC[C@@H]1[C@]32OO4 | 15 |  | 0.12
OC[C@H]1CC[C@]2(CC1)OO[C@]1(O2)C2CC3CC(C2)CC1C3 | 83 | 2.8 | 0.89
O=C(O)[C@H]1CC[C@]2(CC1)OO[C@]1(O2)C2CC3CC(C2)CC1C3 | 74 | 49 | 0.89
c1ccc([C@@H]2OOC3(O2)C2CC4CC(C2)CC3C4)cc1 (stereo partly drawn) | 16 | 1500 | 0.13
O=C1CCC2(CC1)OOC1(O2)C2CC3CC(C2)CC1C3 (stereo not drawn) | 81 | 1.7 | 0.88
CC(C)(O)[C@H]1CC[C@]2(CC1)OO[C@]1(O2)C2CC3CC(C2)CC1C3 | 30 | 210 | 0.23
CC1(C)CC[C@]2(CC1)OO[C@]1(O2)C2CC3CC(C2)CC1C3 | 82 | 7.9 | 0.77
C1CC[C@]2(CC1)OO[C@]1(O2)C2CCCC1CCC2 | 9 | 340 | 0.03
C1CCC2(CC1)OOC1(CCCCC1)O2 | 17 |  | 0.03
OC[C@H]1CC[C@@]2(CC1)OO[C@@]1(O2)C2CC3CC(C2)CC1C3 | 83 | 2.6 | 0.78
c1ccc(C2(c3ccccc3)CCC3(CC2)OOC2(O3)C3CC4CC(C3)CC2C4)cc1 (stereo not drawn) | 11 |  | 0.1
CC(C)(C)[C@H]1CC[C@]2(CC1)OO[C@]1(O2)C2CC3CC(C2)CC1C3 | 34 | 200 | 0.25
c1ccc([C@H]2CC[C@]3(CC2)OO[C@]2(O3)C3CC4CC(C3)CC2C4)cc1 | 77 | 6.5 | 0.79
NC[C@H]1CC[C@]2(CC1)OOC1(O2)C2CC3CC(C2)CC1C3 (stereo partly drawn) | 83 |  | 0.87
C[C@@]1(c2ccccc2)OOC2(O1)C1CC3CC(C1)CC2C3 (stereo partly drawn) | 67 | 10 | 0.63
C[C@H]1[C@H](OC(=O)CCC(=O)O)O[C@@H]2O[C@@]3(C)CC[C@H]4[C@H](C)CC[C@@H]1[C@@]24OO3 [ARTESUNATE] | 44 | 3.2 | 0.39
O=S(=O)(O)OC[C@H]1CC[C@]2(CC1)OO[C@]1(O2)C2CC3CC(C2)CC1C3 | 81 | 250 | 0.85
CCC[C@H]1CC[C@]2(CC1)OO[C@]1(O2)C2CC3CC(C2)CC1C3 | 85 | 3.6 | 0.8
Clc1ccc([C@H]2CC[C@]3(CC2)OO[C@]2(O3)C3CC4CC(C3)CC2C4)cc1 | 84 | 20 | 0.84
O=C1C2CC3CC1CC(C2)[C@]31OO[C@@]2(CCCCC2)O1 | 61 | 20 | 0.57
